# Screening results: PubChem, Sanford-Burnham Center for Chemical Genomics
# In the library only some 1.9% were active in any assay of this set; here they are far more common.
# DNMT1 block = human DNMT1 methyltransferase inhibitors, primary screen, biochemical, molecular beacon, fluorescence, HinP1I cleavage, uHTS. DNA (cytosine-5)-methyltransferase 1 (Homo sapiens), P26358. AID 588458, 2011. 360,000 tested, 0.83% active. inhibition (reported as % activation of signal), % at 10 µM; in the data active = inhibition above about 50%
# Scp1 inh = Scp-1 phosphatase inhibitors, primary screen, biochemical, colorimetric, uHTS; Carboxy-terminal domain RNA polymerase II polypeptide A small phosphatase 1 (Homo …; Recombinant Scp1, phosphopeptide, malachite green phosphate absorbance; inhibition, % at 20 µM; 340,000 tested, 0.88% active; AID 493091, 2011;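 active = inhibition above about 50% at 20 µM, limit read from the data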;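 note: plate controls were DMSO wells with enzyme for no effect and wells lacking enzyme for full effect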
# Target sequence (Q9GZU7 76-261 limits assumed): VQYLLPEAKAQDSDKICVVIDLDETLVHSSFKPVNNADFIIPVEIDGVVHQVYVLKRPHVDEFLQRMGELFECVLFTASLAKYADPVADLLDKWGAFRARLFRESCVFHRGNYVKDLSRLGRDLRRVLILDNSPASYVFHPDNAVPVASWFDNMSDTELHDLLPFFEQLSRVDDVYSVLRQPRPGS
#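 Test system: SCP-1 phosphatase catalytic domain, residues 76-261 | Compound dosing: One concentration, 20 µM, with 1.0% DMSO | Schedule: 45 min room-temperature reaction, 5 min colour, 30 min stabiliser | Detection: Absorbance at 630 nm | Read-out basis: % inhibition of SCP-1 phosphate liberation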
# SUMO1 PPI mod = modulators of SUMO1 protein-protein interactions, primary screen, biochemical, uHTS; Small ubiquitin-related modifier 1 (Homo sapiens), P63165; SUMO1 binding to a labelled peptide, TR-FRET, 1 h; inhibition, % at 20 µM; 360,000 tested, 0.33% active; in the data active = inhibition above about 37%
# Target sequence (P63165 whole entry, looked up): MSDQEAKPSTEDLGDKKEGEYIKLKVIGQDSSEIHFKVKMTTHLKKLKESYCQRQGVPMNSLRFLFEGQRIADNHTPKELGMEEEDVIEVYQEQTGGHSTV
# STEP block = STEP phosphatase inhibitors, primary screen, biochemical, fluorescence intensity, uHTS; recombinant STEP, OMFP fluorogenic substrate; inhibition, % at 20 µM; 360,000 tested, 0.25% active; AID 588621, 2011;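 active = inhibition at 20 µM, scaled per plate between control wells, above about 37%, limit read from the data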;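 note: 0% = DMSO with enzyme and substrate and 100% = substrate only without enzyme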
#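 material = STEP tyrosine phosphatase | reagent = fluorogenic phosphatase substrate OMFP at 25 µM final | doses = single compound dose of 20 µM, 1% DMSO final | schedule = 20 min reaction, room temperature, in the dark | measured by = fluorescence, 480/540 nm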
# CSN inh = inhibitors of CSN-mediated cullin deneddylation, primary screen, biochemical, fluorescence polarization, uHTS; COP9 signalosome complex subunit 5 (Homo sapiens), Q92905; Purified CSN, SCF-Nedd8-OG deneddylation; inhibition, % at 12.5 µM; 360,000 tested, 0.38% active; AID 651999, 2013;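 active = pattern-corrected inhibition above about 35%, with an unprinted fluorescence ratio check between 0.5 and 1.5, limit read from the data, passing the limit was not always enough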;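 note: 0% = enzyme with substrate and 100% = substrate without enzyme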
# Target sequence (Q92905 whole entry, looked up, one chain of several): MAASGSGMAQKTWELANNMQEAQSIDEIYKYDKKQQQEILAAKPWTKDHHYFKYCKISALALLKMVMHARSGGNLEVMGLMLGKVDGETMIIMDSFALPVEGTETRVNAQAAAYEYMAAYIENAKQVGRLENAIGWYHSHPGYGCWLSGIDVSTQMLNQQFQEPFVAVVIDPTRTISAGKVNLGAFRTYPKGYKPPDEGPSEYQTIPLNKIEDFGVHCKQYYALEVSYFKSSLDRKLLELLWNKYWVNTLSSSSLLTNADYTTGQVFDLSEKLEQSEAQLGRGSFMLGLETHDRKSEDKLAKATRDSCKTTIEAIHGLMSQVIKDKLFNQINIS
#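 Assay system: HEK293T-derived human Csn5 enzyme; quantity: 0.24 nM enzyme; medium: Tris/NaCl/DTT buffer, pH 7.5; also added: substrate SCFSkp2-Nedd8OG, 10 nM; doses: 12.5 µM compound; schedule: 90 min reaction at room temperature; signal: FP; read-out: % inhibition of substrate cleavage by Csn5; benchmarks: substrate-only high control, full reaction low control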
# LMPTP inh = LMPTP phosphatase inhibitors, primary screen, biochemical, fluorescence intensity, uHTS | 360,000 tested, 0.22% active | Low molecular weight phosphotyrosine protein phosphatase (Homo sapiens), P24666 | AID 651560, 2012 | recombinant LMPTP-A, OMFP fluorogenic substrate | inhibition, % at 20 µM;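 active = compounds that cut the enzyme signal by at least half of the control window in the single-dose screen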;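 note: plate controls were DMSO wells with enzyme plus substrate for no effect and substrate without enzyme for full effect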
# Target sequence (P24666 whole entry, looked up): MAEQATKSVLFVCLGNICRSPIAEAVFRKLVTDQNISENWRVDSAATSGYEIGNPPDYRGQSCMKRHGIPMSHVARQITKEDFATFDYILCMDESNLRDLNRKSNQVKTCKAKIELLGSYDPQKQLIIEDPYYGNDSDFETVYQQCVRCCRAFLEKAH
#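 Buffer or medium: Bis-Tris pH 6.0, DTT, detergent; Assay system: LMPTP-A enzyme; Quantity: 0.625 nM enzyme; Detection: endpoint fluorescence intensity; Times: 50 min dark incubation at room temperature; Controls: substrate-only low control, DMSO enzyme-plus-substrate high control; Doses: single 20 µM dose; Read-out: percent inhibition versus substrate-only and uninhibited controls; Reagent: 400 µM OMFP.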
# Scp-1 conf = Scp-1 phosphatase inhibitors, retest, confirmation, biochemical, colorimetric, single concentration; shares compounds with Scp1 inh; recombinant SCP-1 catalytic domain, phosphate release, malachite green absorbance; inhibition, % at 20 µM; 2,500 tested, 61% active; AID 540281, 2011;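 note: plate controls were DMSO with enzyme for no effect and buffer wells lacking enzyme for full effect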
# MG interference = colorimetric readout interference by compounds, confirmation, artefact control for Scp-1 inhibitor project, biochemical, single concentration; apparent inhibition (interference), % at 20 µM; Colorimetric interference counterscreen, malachite green absorbance 630 nm; AID 540313, 2011; 2,500 tested, under 10 active; shares compounds with Scp1 inh;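 note: compounds added after enzyme reaction finished so only phosphate colour detection is probed; plate controls were DMSO wells with completed Scp-1 reaction for no effect and substrate wells lacking enzyme for full effect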
# Scp-1 Tm shift = Scp-1 binding by thermal shift, confirmation, orthogonal assay for Scp-1 inhibitor project, biophysical, differential scanning fluorimetry; shares compounds with Scp1 inh; Recombinant SCP1, Sypro Orange thermal shift Tm; thermal shift relative to vanadate control, % at 40 µM; 1,500 tested, 25% active; AID 540329, 2011;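 active = substances whose mean melting-temperature shift, as a percentage of the reference inhibitor's shift, reaches about 5.3%, limit read from the data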;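 note: 0% = Tm of DMSO wells and 100% = Tm with sodium orthovanadate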
# Numbers without * were called inactive; · = not tested or not shown.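 Rule for the calls, unless noted: active = inhibition of at least 30% at 20 µM; inactive = the rest.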
SMILES,DNMT1 block,Scp1 inh,SUMO1 PPI mod,STEP block,CSN inh,LMPTP inh,Scp-1 conf,MG interference,Scp-1 Tm shift
COc1cc(CNc2ccccc2SC)cc(OC)c1OC,-0.9,-4.0,-1.0,-1.9,2.1,0.0,·,·,·
CN(C)c1ccc(CNC(=O)CCS(=O)(=O)c2ccc3c(c2)n(C)c(=O)c(=O)n3C)cc1,30.3,63.5*,22.5,2.0,-6.0,-0.6,25.0,-12.0,·
COc1ccccc1OCCOc1ccc(/C=C2\C(=N)N3N=C(S(C)(=O)=O)SC3=NC2=O)cc1,0.8,80.0*,-3.4,3.1,4.0,12.3,55.7*,-11.7,6.9*
COc1ccc2[nH]cc(/C=C/c3cc[n+](C)cc3)c2c1,-6.3,58.2*,-60.3,-1.6,32.5,3.7,-20.6,-18.1,·
CCCCN1CC(=O)N2[C@H]3c4ccc(OC)cc4OC[C@@H]3[C@H](c3ccccc3)[C@]2(C)C1=O,0.2,-11.4,4.7,-1.7,-5.7,0.5,·,·,·
Cc1ccc2nc3c(cc(C(=O)NCCc4ccccc4)c(=N)n3CCN3CCOCC3)c(=O)n2c1,2.1,-3.0,-7.9,8.4,1.5,10.2,·,·,·
O=C(O)c1ccccc1C(=O)Nc1n[nH]c(=S)s1,1.8,98.5*,3.6,1.0,1.2,-0.6,42.1*,-2.7,-4.5
CCOc1ccc(/C=N/NC(=O)Cc2cccs2)cc1,0.9,2.7,-3.0,-0.6,4.4,-1.0,·,·,·
O=C(O)C/C(=C\c1ccc2c(c1)OCO2)c1nc2ccccc2s1,0.1,-7.2,-7.6,-2.5,-2.2,-1.7,·,·,·
O=C1Nc2ccccc2C1=Nc1ccc(S(=O)(=O)Nc2nccs2)cc1,4.3,80.0*,88.3*,37.7,18.1,3.1,73.0*,-5.2,12.7*
Cc1c(C(=O)O)cccc1-n1c(C)cc(C=O)c1C,46.0,56.1*,-1.6,5.9,2.1,-0.3,43.7*,-13.7,-4.6
CC1CN(C(=O)c2cccn(Cc3c(Cl)cccc3Cl)c2=O)CC(C)O1 (stereo not drawn),2.3,4.2,5.9,-3.7,2.7,-1.0,·,·,·
Cc1ccc(S(=O)(=O)c2ncccc2[N+](=O)[O-])cc1,5.2,-7.7,-26.9,-0.4,1.8,-0.1,·,·,·
O=c1ccc2cc3c4c(c2o1)CCCN4CCC3,27.6,-8.0,15.1,-11.0,-6.9,30.9,·,·,·
COc1cc2nc(NC(=O)c3ccco3)sc(=O)c2cc1OC,10.5,50.6*,4.7,39.2,24.4,12.4,42.7*,-12.0,-16.2
CCN1/C(=C2\C(=O)N(c3ccccc3)N=C2C)C=Cc2cc(C)ccc21,3.8,58.5*,-25.7,1.5,2.1,-0.9,-14.2,-20.0,·
CC12CCC(=O)N1C(C(=O)Oc1cccc(F)c1)CS2 (stereo not drawn),4.1,·,-1.0,-2.7,-3.5,-0.4,·,·,·
CCSc1nnc(NC(=O)C2CC=CCC2C(=O)O)s1 (stereo not drawn),26.8,86.7*,4.5,11.6,4.9,0.0,52.5*,-7.6,-5.3
COc1ccc(C(C)=O)cc1COC(=O)Cc1cc(OC)c(OC)c(OC)c1,-1.5,-7.4,3.8,1.1,-0.7,-0.7,·,·,·
CCCn1c(Cc2ccccc2)nnc1SC(C)C(=O)NC1CC1 (stereo not drawn),3.9,-12.7,-19.5,-0.9,-3.5,-6.8,·,·,·
COc1ccc(OCCC(=O)OCC(=O)NCc2ccco2)cc1,38.1,86.0*,3.8,5.1,0.6,3.4,72.4*,-5.2,-12.2
CC(Nc1nc(-c2ccc(F)cc2)cs1)c1nc2cc(Cl)c(Cl)cc2n1CCCO (stereo not drawn),-22.0,-3.0,11.8,2.5,2.4,2.4,·,·,·
CC(=O)Nc1ccc(NC(=O)CSc2nnnn2-c2ccc(F)cc2)cc1,-4.2,-2.8,-5.6,-2.2,3.1,-2.6,·,·,·
COc1cnc(-c2ccccn2)nc1Oc1cccc(C(F)(F)F)c1,-0.3,·,-4.4,2.8,3.6,1.3,·,·,·
CCCC(=O)N1CCC1(C)C(=O)NCc1ccccc1SC (stereo not drawn),0.2,·,-3.2,0.9,-1.8,-1.3,·,·,·
SMILES,DNMT1 block,Scp1 inh,SUMO1 PPI mod,STEP block,CSN inh,LMPTP inh,Scp-1 conf,MG interference,Scp-1 Tm shift
Cc1ccc(S(=O)(=O)NC(=O)c2cccc(Br)c2)cc1,3.2,-6.7,0.4,0.9,-0.1,0.5,·,·,·
COc1ccc2c(c1)c(=O)oc1cc(OCC(=O)NC3CCCCC3)ccc12,51.7*,70.5*,-16.9,6.3,11.0,3.7,55.6*,-15.3,-16.0
Cc1ccc(NC(=O)CSc2nc3[nH]ncc3c(=O)[nH]2)cc1Cl,-8.7,58.2*,9.7,-2.9,-0.5,0.2,29.3,-12.9,·
CCOC(=O)c1cnc2nc(NCc3ccc(OC)c(OC)c3)[nH]n2c1=O,2.0,53.7*,9.4,23.1,-3.1,10.9,31.4*,-7.9,1.0
Cc1ccc(C(=O)O)cc1-n1c(C)cc(C=O)c1C,28.0,30.8,-4.8,6.0,8.2,0.1,·,·,·
Cc1ccc(S(=O)(=O)NN2C(=O)/C(=C/c3ccc(C(=O)O)cc3)SC2=S)cc1,-0.2,63.7*,-13.4,3.0,-6.4,1.9,4.5,-11.5,·
COc1ccc(NC(=O)CCNS(=O)(=O)c2cc(Br)ccc2Br)cc1S(N)(=O)=O,-2.2,1.8,0.9,2.1,-0.6,2.3,-22.5,-18.6,·
Cc1cccc(OCCNc2cc(N3CCN(CCO)CC3)ccc2[N+](=O)[O-])c1,-6.8,-1.7,-17.0,8.9,-4.1,-1.4,·,·,·
CC(C)NC(=O)Nc1ccc2c(c1)C(=O)N([C@H](C)CO)C[C@H](C)[C@@H](CN(C)C(=O)NC(C)C)O2,-3.5,55.6*,3.0,1.2,-1.2,-0.3,18.9,0.6,·
CCCCCCOC(=O)c1ccc(N)cc1,0.4,1.3,4.3,6.0,1.8,1.0,·,·,·
Cc1nn(C(C)C(=O)NC2C(=O)N3C(C(=O)O)=C(CSc4nnnn4C)CSC23)cc1Cl (stereo not drawn),10.1,31.5,7.4,3.5,3.6,-0.4,·,·,·
CC(=O)Nc1cccc(/C(C)=N/NC(=O)c2ccc(NS(=O)(=O)c3cccs3)cc2)c1,3.0,64.2*,1.2,-1.0,-5.1,-1.7,-17.8,-12.0,·
Cc1ccc(OCC(=O)N(C)CC(=O)NCc2ccco2)c(Br)c1,39.4,69.8*,14.6,4.8,12.9,2.3,74.5*,-6.0,0.5
